Assays:
[1] = tested on: MCF-10A; assay: Cytotoxicity against human MCF10A cells assessed as reduction in cell viability after 96 hrs by MTT assay; assay type: cell-based
Summary of the method: (§1)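 Antiproliferative IC50 values were determined in MCF-7, MDA-MB-468, TCDD-treated MCF-7 (high CYP1A1 expression) and non-tumour MCF-10A breast cells. Each value is the mean of two independent experiments run in quadruplicate.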

[2] = tested on: MCF7; assay: Antiproliferative activity against ER positive human MCF7 cells expressing low level of CYP assessed as reduction in cell viability measured after 96 hrs by MTT assay; assay type: functional, cell-based; details: MCF7, 96 h; summary of the method: as §1
[3] = tested on: MDA-MB-468; assay: Antiproliferative activity against ER negative human MDA-MB-468 cells expressing CYP1A1 and CYP1B1 assessed as reduction in cell viability measured after 96 hrs by MTT assay; assay type: functional, cell-based; details: MDA-MB-468, 96 h; summary of the method: as §1
[4] = tested on: MCF7; assay: Antiproliferative activity against […]-induced ER positive human MCF7 cells expressing CYP1A1 assessed as reduction in cell viability after 96 hrs by MTT assay; assay type: functional, cell-based; details: MCF7, 96 h; summary of the method: as §1
[5] = Selectivity index, ratio of IC50 for human MCF10A cells to IC50 for human MDA-MB-468 cells expressing CYP1A1 and CYP1B1; assay type: toxicity; details: read-out: Ratio IC50
[6] = tested on: MCF7; assay: Activation factor, ratio of antiproliferative IC50 of ER positive human MCF7 cells expressing low level of CYP to antiproliferative IC50 of […]-induced ER positive human MCF7 cells expressing CYP1A1; assay type: functional
[7] = biological target: T1, Cytochrome P450 1B1 (Homo sapiens, UniProt Q16678); assay: Drug metabolism in supersomes expressing human CYP1B1 and coexpressing NADPH reductase assessed as CYP1B1-mediated drug metabolism by measuring retention time at 10 uM in the presence of NADPH measured at 5 mins interval for 25 mins by reverse phase HPLC method; assay type: ADME; details: recombinant enzyme
T1 sequence (Q16678 whole entry): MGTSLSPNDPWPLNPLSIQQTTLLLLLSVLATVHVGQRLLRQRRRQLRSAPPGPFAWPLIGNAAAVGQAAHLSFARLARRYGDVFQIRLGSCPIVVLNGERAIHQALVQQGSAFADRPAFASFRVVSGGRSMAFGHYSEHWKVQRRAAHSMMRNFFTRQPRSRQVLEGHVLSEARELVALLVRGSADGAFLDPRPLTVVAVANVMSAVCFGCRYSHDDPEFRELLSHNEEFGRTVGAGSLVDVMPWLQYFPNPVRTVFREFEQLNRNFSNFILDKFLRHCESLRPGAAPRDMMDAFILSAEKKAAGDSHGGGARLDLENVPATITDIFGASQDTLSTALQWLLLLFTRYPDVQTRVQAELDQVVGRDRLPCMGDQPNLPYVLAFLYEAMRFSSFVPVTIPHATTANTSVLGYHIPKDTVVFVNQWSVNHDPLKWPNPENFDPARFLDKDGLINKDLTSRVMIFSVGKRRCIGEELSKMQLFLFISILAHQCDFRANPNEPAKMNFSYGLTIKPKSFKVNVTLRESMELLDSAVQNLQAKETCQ
Summary of the method: (§2)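 Substrate was incubated with insect-cell Supersomes expressing human CYP1A1 or CYP1B1 plus NADPH reductase, at 20 pmol/mL CYP. Controls used non-CYP Supersomes, or omitted the compound, NADPH or active enzyme. Duplicate samples were taken every 5 min and quenched with ice-cold acetonitrile. After centrifugation, the supernatant was analysed by reverse-phase HPLC for parent depletion (half-life) and metabolite peaks.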

[8] = biological target: T2, Cytochrome P450 1A1 (Homo sapiens, UniProt P04798); assay: Drug metabolism in supersomes expressing human CYP1A1 and coexpressing NADPH reductase assessed as CYP1A1-mediated drug metabolism by measuring retention time at 10 uM in the presence of NADPH measured at 5 mins interval for 25 mins by reverse phase HPLC method; assay type: ADME; details: recombinant enzyme; summary of the method: as §2
T2 sequence (P04798 whole entry): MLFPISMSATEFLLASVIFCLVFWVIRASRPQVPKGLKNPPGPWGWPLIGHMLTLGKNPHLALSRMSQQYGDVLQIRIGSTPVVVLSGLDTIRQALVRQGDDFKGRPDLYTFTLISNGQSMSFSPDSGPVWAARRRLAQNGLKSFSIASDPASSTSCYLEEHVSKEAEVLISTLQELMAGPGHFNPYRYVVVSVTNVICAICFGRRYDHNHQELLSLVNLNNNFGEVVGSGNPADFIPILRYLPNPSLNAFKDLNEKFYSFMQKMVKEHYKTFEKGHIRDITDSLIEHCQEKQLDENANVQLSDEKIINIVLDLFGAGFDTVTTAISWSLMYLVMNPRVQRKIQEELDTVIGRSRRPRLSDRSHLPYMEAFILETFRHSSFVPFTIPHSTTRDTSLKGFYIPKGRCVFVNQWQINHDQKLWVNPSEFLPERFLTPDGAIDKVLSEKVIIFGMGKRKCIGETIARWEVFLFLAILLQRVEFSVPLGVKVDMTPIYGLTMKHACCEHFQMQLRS

[9] = biological target: T2, Cytochrome P450 1A1; assay: Drug metabolism in supersomes expressing human CYP1A1 and coexpressing NADPH reductase assessed as CYP1A1-mediated 4-(3,4-Dihydroxyphenyl)-6-(2,4-dimethoxyphenyl)-1H-pyridin-2-one formation at 10 uM in the presence of NADPH measured at 5 mins interval for 25 mins by reverse phase HPLC method; assay type: ADME; details: recombinant enzyme; summary of the method: as §2
[10] = biological target: T1, Cytochrome P450 1B1; assay: Drug metabolism in supersomes expressing human CYP1B1 and coexpressing NADPH reductase assessed as CYP1B1-mediated second metabolite retention time at 10 uM in the presence of NADPH measured at 5 mins interval for 25 mins by reverse phase HPLC method; assay type: ADME; details: recombinant enzyme; summary of the method: as §2
[11] = tested on: MDA-MB-468; assay: Antiproliferative activity against ER negative human MDA-MB-468 cells expressing CYP1A1 and CYP1B1 assessed as reduction in cell viability in presence of CYP 1 inhibitor alpha-naphthoflavone at 1 uM measured after 96 hrs by MTT assay; assay type: functional, cell-based; details: MDA-MB-468, 96 h
[12] = tested on: MCF-10A; assay: Antiproliferative activity against human MCF10A cells assessed as reduction in cell viability in presence of CYP 1 inhibitor alpha-naphthoflavone at 1 uM measured after 96 hrs by MTT assay
[13] = tested on: MCF7; assay: Antiproliferative activity against […]-induced ER positive human MCF7 cells expressing CYP1A1 assessed as reduction in cell viability in presence of CYP 1 inhibitor alpha-naphthoflavone measured after 96 hrs by MTT assay; assay type: functional, cell-based; details: MCF7, 96 h
[14] = biological target: T3, CYP1B1 (Homo sapiens, UniProt Q16678); assay: Drug metabolism in supersomes expressing human CYP1B1 and coexpressing NADPH reductase assessed as CYP1B1-mediated drug metabolism by measuring compound half life at 10 uM in the presence of NADPH measured at 5 mins interval for 25 mins by reverse phase HPLC analysis; assay type: ADME; summary of the method: as §2
T3 sequence (Q16678 whole entry): T1 sequence (Q16678 whole entry)

[15] = biological target: T4, CYP1A1 (Homo sapiens, UniProt P04798); assay: Drug metabolism in supersomes expressing human CYP1A1 and coexpressing NADPH reductase assessed as CYP1A1-mediated drug metabolism by measuring compound half life at 10 uM in the presence of NADPH measured at 5 mins interval for 25 mins by reverse phase HPLC analysis; assay type: ADME; summary of the method: as §2
T4 sequence (P04798 whole entry): T2 sequence (P04798 whole entry)

[16] = tested on: MCF7; assay: Antiproliferative activity against ER positive human MCF7 cells expressing low level of CYP assessed as reduction in cell viability in presence of CYP 1 inhibitor alpha-naphthoflavone at 1 uM measured after 96 hrs by MTT assay; assay type: functional, cell-based; details: MCF7, 96 h
[17] = biological target: T1, Cytochrome P450 1B1; assay: Drug metabolism in supersomes expressing human CYP1B1 and coexpressing NADPH reductase assessed as CYP1B1-mediated 4-(3,4-Dihydroxyphenyl)-6-(2,4-dimethoxyphenyl)-1H-pyridin-2-one formation at 10 uM in the presence of NADPH measured at 5 mins interval for 25 mins by reverse phase HPLC method; assay type: ADME; details: recombinant enzyme; summary of the method: as §2

Row | Structure (SMILES) | IC50 [2] [µM] | IC50 [3] [µM] | IC50 [4] [µM] | Retention_time [7] [min] | Retention_time [8] [min] | Drug metabolism [9] | Retention_time [10] [min] | IC50 [11] [µM] | IC50 [13] [µM] | half-life at 10 µM [14] [min] | half-life at 10 µM [15] [min] | IC50 [16] [µM] | Drug metabolism [17] | IC50 [1] [µM] | selectivity ratio [5] | Ratio IC50 [6] | IC50 [12] [µM]
1 | COc1ccc(-c2cc(-c3ccc4c(c3)OCO4)[nH]c(=O)c2)c(OC)c1 | 18 | 6 | 1 | – | – | – | – | – | – | – | – | – | – | 80 | 13 | 18 | –
2 | COc1ccc(-c2cc(-c3ccc4c(c3)OCO4)cc(=O)[nH]2)cc1OC | > 100 | 0.41 | > 100 | – | – | – | – | – | – | – | – | – | – | > 100 | > 244 | – | –
3 | COc1ccc(-c2cc(-c3ccc4c(c3)OCCO4)cc(=O)[nH]2)c(OC)c1 | 2.5 | 0.5 | 3 | – | – | – | – | – | – | – | – | – | – | 6 | 12 | 0.8 | –
4 | O=c1cc(-c2ccc3c(c2)OCO3)cc(-c2ccc(Cl)cc2Cl)[nH]1 | 85 | 60 | 70 | – | – | – | – | – | – | – | – | – | – | > 100 | > 1.7 | 1.2 | –
5 | COc1ccc(-c2cc(-c3ccc4c(c3)OCO4)cc(=O)[nH]2)c(OC)c1OC | 12 | 8 | 10 | – | – | – | – | – | – | – | – | – | – | > 100 | > 12.5 | 1.2 | –
6 | COc1ccc(OC)c(-c2cc(-c3ccc4c(c3)OCO4)cc(=O)[nH]2)c1 | 2 | 0.02 | 0.02 | – | – | – | – | – | – | – | – | – | – | 5 | 250 | 100 | –
7 | COc1cc(OC)cc(-c2cc(-c3ccc4c(c3)OCO4)cc(=O)[nH]2)c1 | 0.4 | 0.35 | 0.2 | – | – | – | – | – | – | – | – | – | – | 0.7 | 2 | 2 | –
8 | COc1ccc(-c2cc(-c3ccc4c(c3)OCO4)cc(=O)[nH]2)cc1 | > 100 | 1 | > 100 | – | – | – | – | – | – | – | – | – | – | > 100 | > 100 | – | –
9 | COc1cc(-c2cc(-c3ccc4c(c3)OCO4)cc(=O)[nH]2)cc(OC)c1OC | > 100 | 50 | 0.2 | – | – | – | – | – | – | – | – | – | – | > 100 | > 2 | >500 | –
10 | CCCOc1ccc(-c2cc(-c3ccc(OC)c(OC)c3)[nH]c(=O)c2)cc1 | 60 | 0.18 | 20 | – | – | – | – | – | – | – | – | – | – | 70 | 389 | 3 | –
11 | O=c1cc(-c2ccc3c(c2)OCO3)cc(-c2ccccc2)[nH]1 | 1.6 | 0.8 | 0.8 | – | – | – | – | – | – | – | – | – | – | 2.5 | 3.1 | 2 | –
12 | COc1ccccc1-c1cc(-c2ccc3c(c2)OCO3)cc(=O)[nH]1 | 7 | 0.7 | 3.5 | – | – | – | – | – | – | – | – | – | – | 28 | 40 | 2 | –
13 | COc1ccc(/C=C\c2cc(OC)c(OC)c(OC)c2)cc1O [COMBRETASTATIN A4] | – | 0.003 | 0.002 | – | – | – | – | – | – | – | – | – | – | 0.0016 | 0.53 | 1 | –

Now from value to compound, other results behind:

Row | IC50 [2] [µM] | IC50 [3] [µM] | IC50 [4] [µM] | Retention_time [7] [min] | Retention_time [8] [min] | Drug metabolism [9] | Retention_time [10] [min] | IC50 [11] [µM] | IC50 [13] [µM] | half-life at 10 µM [14] [min] | half-life at 10 µM [15] [min] | IC50 [16] [µM] | Drug metabolism [17] | Structure (SMILES) | IC50 [1] [µM] | selectivity ratio [5] | Ratio IC50 [6] | IC50 [12] [µM]
14 | 9 | 5 | 4.5 | – | – | – | – | – | – | – | – | – | – | COc1ccc(-c2cc(-c3ccc(OC)cc3OC)[nH]c(=O)c2)c(OC)c1 | 5 | 1 | 2 | –
15 | 0.5 | 0.08 | 0.2 | – | – | – | – | – | – | – | – | – | – | COc1ccc(-c2cc(-c3ccc(OC)cc3OC)[nH]c(=O)c2)cc1 | 1.6 | 20 | 2.5 | –
16 | 1.5 | 0.5 | 0.7 | 10.48 | 10.48 | – | – | – | – | – | – | – | – | COc1ccc(-c2cc(-c3ccc(O)c(O)c3)cc(=O)[nH]2)c(OC)c1 | 1.5 | 3 | 2.1 | –
17 | 1 | 0.5 | 0.4 | – | – | – | – | – | – | – | – | – | – | COc1ccc(-c2cc(-c3ccc(OC)c(OC)c3)cc(=O)[nH]2)c(OC)c1 | 50 | 100 | 2.5 | –
18 | 9 | 0.04 | 1.8 | – | – | Metabolite_Detected | 9.22 | > 100 | 9 | 30.1 | 12.9 | 12 | Metabolite_Detected | COc1ccc(-c2cc(-c3ccc4c(c3)OCO4)cc(=O)[nH]2)c(OC)c1 | 40 | 1000 | 5 | > 100
19 | 45 | 0.4 | 9 | – | – | – | – | – | – | – | – | – | – | CCCOc1ccc(-c2cc(-c3ccc(OC)cc3OC)[nH]c(=O)c2)cc1 | 50 | 125 | 5 | –

— ChEMBL document CHEMBL4390684, “The synthesis of 4,6-diaryl-2-pyridones and their bioactivation in CYP1 expressing breast cancer cells” (Bioorg Med Chem Lett, 2019)
